Source: PubChem
Ecoli rRNA inh = selective bacterial rRNA inhibition in E. coli | E. coli WT GFP vs humanized-ribosome RFP mutants, fluorescence, 24 h; stronger effect = lower value; DMSO median 0, no signal -100 | hit rate 1.6% among 350,000 | GFP signal change (wild-type ribosome), % (test concentration not listed);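 active means significant combined selectivity score with lowered wild-type GFP, culture density cut under 30%, mutant RFP and density less affected; inactive means any of these conditions unmet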
SIRT5 block = blocks human SIRT5 desuccinylation of peptide; AID 652115; hit rate 1.1% among 330,000; Purified SirT5, succinyl-peptide AMC, trypsin-coupled fluorescence; inhibition, % at 15 µM; Q9NXA8; in the data active means inhibition above about 15%
E-selectin induc = induces E-selectin expression in human endothelial cells; P16581; HUVEC E-selectin immunofluorescence imaging; normalized: neutral wells 0, TNF-alpha wells 100; activation, % at 7.58 µM; hit rate 0.37% among 260,000;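 active means mean E-selectin-positive cell signal at least 10% of the positive control, reached in at least 60% of replicates, without over 20% cell loss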
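Read-out: % PE-positive cells | Test system: HUVEC | Doses: One compound dose added by pin transfer | Buffer or medium: EGM-2 over gelatin coat | Signal: Immunofluorescence imaging | Benchmarks: TNF-alpha, DMSO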
FN deposition inh = fibronectin deposition inhibition; AH1F fibroblasts, Alexa488-fibronectin deposition fluorescence, overnight; inhibition, % at 12.6 µM; hit rate 0.086% among 350,000; AID 743247;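 active means mean inhibition across replicates of 30% or more, regardless of how many single replicates reach that level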;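 further: positive control wells lacked labelled fibronectin entirely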
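Schedule: 1 h cell adhesion before compound, then overnight fibronectin incubation; test system: AH1F fibroblast monolayer depositing Alexa488-labelled fibronectin into matrix; quantity: 10000 AH1F cells per well; probe or stimulus: fluorescent fibronectin at 24 nM final; signal: fluorescence, ex 485 nm, em 525 nm; evaluation: percent inhibition as loss of matrix-bound fibronectin fluorescence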
C2C12 statin = protects C2C12 myotubes from simvastatin toxicity; ATP luminescence, 48 h; scaled: DMSO 0, geranylgeraniol control 100; rescue of ATP level, % at 7.49 µM; hit rate 0.78% among 330,000; AID 602340;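 active means mean ATP rescue above about 67%, or every replicate alone reaching that limit, limit read from the data, passing the limit was not always enough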;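 further: myotubes were challenged with 10 µM simvastatin during compound exposure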
FGF22 binding = binders of recombinant human FGF22 by thermal shift; SYPRO orange fluorescence; percent of sucrose octasulfate shift, DMSO zero; activity (Tm shift, normalised), % at 9.99 µM; hit rate 1.5% among 340,000; AID 651658;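 active means mean Tm shift, scaled 0 neutral to 100 positive control, at about 1.3% or above, every replicate too, limit read from the data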
Target sequence (Q9HCT0 whole entry, looked up): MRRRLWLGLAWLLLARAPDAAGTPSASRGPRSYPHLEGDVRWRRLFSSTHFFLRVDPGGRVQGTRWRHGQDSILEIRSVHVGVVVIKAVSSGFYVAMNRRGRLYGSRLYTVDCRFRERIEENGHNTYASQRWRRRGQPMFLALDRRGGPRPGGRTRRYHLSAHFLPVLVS
The depositor's hits bear a star; ? = inconclusive; · = not tested or not shown. Only some compounds are listed: those with a hit (about 4% of all), similar ones and a draw of the others.

SMILES	Ecoli rRNA inh	SIRT5 block	E-selectin induc	FN deposition inh	C2C12 statin	FGF22 binding
Clc1cccc(Cc2c(-c3ccco3)nc3c4ccccc4ccn23)c1	·	4	·	-1	·	0
CNC1=C(N(C(C)=O)c2ccc(Br)cc2)C(=O)c2ccccc2C1=O	·	·	·	19	·	·
COc1ccc(CC(=O)O/N=C(\N)c2ccc(OC)cc2)cc1	-19*	1	·	7	·	0
C[C@H]1CCCCO[C@@H](CN(C)Cc2ccncc2)[C@@H](C)CN([C@@H](C)CO)C(=O)c2cc(NS(=O)(=O)c3ccc(F)cc3)ccc2O1	-2	9	0	-9	·	0
O=C1C(=O)N(Cc2cccnc2)C(c2ccccn2)/C1=C(/O)c1ccccc1 (stereo not given)	·	·	·	7	135*	·
S=C(NCc1ccccc1)Nc1cccc2cnccc12	14	0	·	-26	-50	0
c1ccc(Nc2nc(-c3cccs3)cs2)nc1	·	·	·	·	148*	·
CC(=O)Nc1cccc(NC(=O)Nc2ccc(C(C)=O)cc2)c1	·	·	3	2	-1	·
C[C@@H]1CN([C@@H](C)CO)C(=O)Cc2cc(NC(=O)Cc3ccccc3)ccc2O[C@H]1CN(C)C(=O)Nc1cccc2ccccc12	-2	5	338*	·	3	0
C[C@H]1CN([C@@H](C)CO)S(=O)(=O)c2ccc(C#Cc3cccc(F)c3)cc2O[C@H]1CN(C)S(=O)(=O)c1ccccc1F	3	42*	-1	5	21	0
CCOc1c2ccc(C(=O)NCCc3ccc(C)cc3)cc2nn1CC	-24*	-13	0	-3	-9	0
O=C(CCCCC(=O)NN=Cc1ccccc1O)NN=Cc1ccccc1O	-14	6	0	2	106*	0
C[C@@H]1CN([C@H](C)CO)C(=O)c2cc(C3=CCCC3)cnc2O[C@@H]1CN(C)C	2	-9	0	-12	3	0
CCC(=O)Nc1ccc(Cl)c(NC(=S)NC(=O)COc2ccccc2)c1	8	0	0	-5	·	44*
COc1ccc(CSC2=C(C#N)C(=O)NC3(CCCCC3)S2)cc1	-28*	·	0	2	11	·
CCNC(=S)N1CCc2cc(OC)c(OC)cc2C1COc1ccc(F)cc1 (stereo not given)	-31*	-1	4	11	?	0
NC(=O)c1cc([N+](=O)[O-])ccc1Nc1ccccc1	12	-1	0	6	16	0
CCCCC(=O)N1CCCC(c2nc(-c3cccc(OC)c3)no2)C1 (stereo not given)	3	-3	·	-5	23	43*
Oc1ccc(Br)cc1/C=N/NC(=S)NCCc1ccccc1	-47	3	·	5	26	1
C[C@H]1CCCCO[C@@H](CN(C)S(=O)(=O)c2cccs2)[C@@H](C)CN([C@@H](C)CO)C(=O)c2cc(NC(=O)Nc3ccc(F)cc3)ccc2O1	4	0	1	·	-42	0
Cn1c(-c2ccccc2)cccc1=O	·	·	·	-6	0	·
COc1ccc(NC(=O)N(C)C[C@@H]2Oc3cc(C#CCC(C)C)ccc3S(=O)(=O)N([C@H](C)CO)C[C@H]2C)cc1	-7	25*	0	·	14	0
O=S(=O)(c1ccccc1F)N1CCC(Oc2ccc(-n3cnnn3)cc2)CC1	-28*	0	·	4	0	0
